Reference: ChEMBL document CHEMBL1147076, “Antitumor activity of MLN8054, an orally active small-molecule inhibitor of Aurora A kinase” (Proc Natl Acad Sci U S A, 2007)
Activity calls are given as the source filed them. No cut-off for these calls is given here.

Legend:
[1] = target: Ephrin type-A receptor 5 (Homo sapiens) (UniProt P54756); test: Activity of human EphA5 kinase at 1 uM
How it was run: (§1)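 Single-point kinase profiling: each kinase in a 226-kinase panel tested with compound at 1 μM and ATP at 10 μM in every assay, run by an external screening service.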

[2] = target: Tyrosine-protein kinase Fer (Homo sapiens) (UniProt P16591); test: Activity of human Fer kinase at 1 uM; how it was run: as §1
[3] = target: Dual specificity protein kinase CLK3 (Homo sapiens) (UniProt P49761); test: Activity of human CLK3 kinase at 1 uM
[4] = target: Serine/threonine-protein kinase PLK3 (Homo sapiens) (UniProt Q9H4B4); test: Activity of human Plk3 kinase at 1 uM
Serine/threonine-protein kinase PLK3 (Homo sapiens), sequence (Q9H4B4 whole entry, looked up): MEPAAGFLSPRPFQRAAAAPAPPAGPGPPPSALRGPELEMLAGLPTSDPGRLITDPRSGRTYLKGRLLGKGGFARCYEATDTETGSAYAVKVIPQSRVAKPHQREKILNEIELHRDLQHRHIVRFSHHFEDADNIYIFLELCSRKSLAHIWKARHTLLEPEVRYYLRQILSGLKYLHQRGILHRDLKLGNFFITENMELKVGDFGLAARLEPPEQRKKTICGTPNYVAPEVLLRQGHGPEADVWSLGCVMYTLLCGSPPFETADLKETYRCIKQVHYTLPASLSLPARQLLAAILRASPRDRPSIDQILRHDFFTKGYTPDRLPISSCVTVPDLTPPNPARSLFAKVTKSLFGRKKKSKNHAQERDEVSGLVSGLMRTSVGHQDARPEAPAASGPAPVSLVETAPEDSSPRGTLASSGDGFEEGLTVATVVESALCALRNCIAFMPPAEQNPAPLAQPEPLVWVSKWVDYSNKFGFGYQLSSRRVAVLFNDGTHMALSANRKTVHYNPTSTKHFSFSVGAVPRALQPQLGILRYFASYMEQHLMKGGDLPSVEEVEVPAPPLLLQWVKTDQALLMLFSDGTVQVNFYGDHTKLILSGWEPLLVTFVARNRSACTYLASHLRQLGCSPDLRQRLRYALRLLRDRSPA
How it was run: (§2)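 Single-concentration screen across a 226-kinase panel run by an outside provider; test compound at 1 μM with 10 μM ATP in every assay. Other conditions not detailed.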

[5] = target: Serine/threonine-protein kinase DCLK2 (Homo sapiens) (UniProt Q8N568); test: Activity of human DCAMKL2 kinase at 1 uM; how it was run: as §1
[6] = target: cGMP-dependent protein kinase 1 (Homo sapiens) (UniProt Q13976); test: Activity of human PKG1alpha kinase at 1 uM; how it was run: as §1
[7] = target: SRSF protein kinase 3 (Homo sapiens) (UniProt Q9UPE1); test: Activity of human MSSK1 kinase at 1 uM
[8] = tested on: PC-3; test: Induction of apoptosis in human PC3 cells assessed as PARP cleavage at 4 uM after 48 hrs by Western blot method; assay type: functional, cell-based
[9] = target: Protein kinase C beta type (Homo sapiens) (UniProt P05771); test: Activity of human PKC-beta-2 kinase at 1 uM
How it was run: (§3)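 Single-point screen in a 226-kinase panel run by an outside service. Test compound at 1 μM with ATP at 10 μM in every assay. Other assay conditions are not given.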

[10] = target: Tyrosine-protein kinase receptor UFO (Homo sapiens) (UniProt P30530); test: Activity of human Axl kinase at 1 uM; how it was run: as §1
[11] = tested on: PC-3; test: Cell cycle arrest in human PC3 cells by accumulation at G1 phase at 1 uM after 48 hrs by flow cytometry relative to control; assay type: functional
How it was run: (§4)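 DNA content profiles by flow cytometry of PC-3 prostate tumor cells exposed to drug diluted in DMSO for 24 or 48 h. Phase distribution was compared with DMSO-treated control cells.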

[12] = target: Misshapen-like kinase 1 (Homo sapiens) (UniProt Q8N4C8); test: Activity of human MINK kinase at 1 uM
[13] = target: Serine/threonine-protein kinase Chk1 (Homo sapiens) (UniProt O14757); test: Activity of human CHK1 kinase at 1 uM; how it was run: as §1
Serine/threonine-protein kinase Chk1 (Homo sapiens), sequence (O14757 whole entry): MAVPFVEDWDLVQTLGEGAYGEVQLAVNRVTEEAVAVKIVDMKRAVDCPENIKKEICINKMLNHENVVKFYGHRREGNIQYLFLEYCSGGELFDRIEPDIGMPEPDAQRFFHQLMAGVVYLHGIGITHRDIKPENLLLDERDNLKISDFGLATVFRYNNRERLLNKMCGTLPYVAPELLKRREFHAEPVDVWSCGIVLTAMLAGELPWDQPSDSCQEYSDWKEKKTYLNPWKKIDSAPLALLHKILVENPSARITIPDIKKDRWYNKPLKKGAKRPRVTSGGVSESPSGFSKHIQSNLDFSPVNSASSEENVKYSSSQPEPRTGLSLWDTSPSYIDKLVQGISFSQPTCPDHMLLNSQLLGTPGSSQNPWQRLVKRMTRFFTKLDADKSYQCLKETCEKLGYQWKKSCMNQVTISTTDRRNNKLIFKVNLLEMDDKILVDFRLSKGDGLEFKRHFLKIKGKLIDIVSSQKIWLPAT

[14] = target: Casein kinase I homolog 1 (Saccharomyces cerevisiae S288c) (UniProt P23291); test: Activity of Saccharomyces cerevisiae CK1 kinase at 1 uM
[15] = target: Tyrosine-protein kinase FRK (Homo sapiens) (UniProt P42685); test: Activity of human PTK5 kinase at 1 uM; how it was run: as §3
[16] = target: Serine/threonine-protein kinase NLK (Homo sapiens) (UniProt Q9UBE8); test: Activity of human NLK kinase at 1 uM; how it was run: as §3
[17] = tested on: PC-3; test: Cell cycle arrest in human PC3 cells by accumulation at G1 phase at 4 uM after 24 hrs by flow cytometry relative to control; assay type: functional; how it was run: as §4
[18] = target: Serine/threonine-protein kinase 3 (Homo sapiens) (UniProt Q13188); test: Activity of human MST2 kinase at 1 uM
[19] = tested on: Calu-6; test: Antiproliferative activity against human Calu6 cells after 96 hrs by BrdU cell proliferation ELISA; assay type: functional, cell-based; conditions: Calu-6, 96 h
How it was run: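 BrdU incorporation proliferation assay on cultured human tumor lines; IC50 values derived from growth inhibition.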

[20] = target: G protein-coupled receptor kinase 5 (Homo sapiens) (UniProt P34947); test: Activity of human GRK5 kinase at 1 uM; how it was run: as §1
[21] = target: Ephrin type-A receptor 3 (Homo sapiens) (UniProt P29320); test: Activity of human EphA3 kinase at 1 uM
[22] = target: Vascular endothelial growth factor receptor 1 (Homo sapiens) (UniProt P17948); test: Activity of human Flt1 kinase at 1 uM; how it was run: as §1
[23] = target: Serine/threonine-protein kinase WNK3 (Homo sapiens) (UniProt Q9BYP7); test: Activity of human WNK3 kinase at 1 uM; how it was run: as §3
Serine/threonine-protein kinase WNK3 (Homo sapiens), sequence (Q9BYP7 whole entry): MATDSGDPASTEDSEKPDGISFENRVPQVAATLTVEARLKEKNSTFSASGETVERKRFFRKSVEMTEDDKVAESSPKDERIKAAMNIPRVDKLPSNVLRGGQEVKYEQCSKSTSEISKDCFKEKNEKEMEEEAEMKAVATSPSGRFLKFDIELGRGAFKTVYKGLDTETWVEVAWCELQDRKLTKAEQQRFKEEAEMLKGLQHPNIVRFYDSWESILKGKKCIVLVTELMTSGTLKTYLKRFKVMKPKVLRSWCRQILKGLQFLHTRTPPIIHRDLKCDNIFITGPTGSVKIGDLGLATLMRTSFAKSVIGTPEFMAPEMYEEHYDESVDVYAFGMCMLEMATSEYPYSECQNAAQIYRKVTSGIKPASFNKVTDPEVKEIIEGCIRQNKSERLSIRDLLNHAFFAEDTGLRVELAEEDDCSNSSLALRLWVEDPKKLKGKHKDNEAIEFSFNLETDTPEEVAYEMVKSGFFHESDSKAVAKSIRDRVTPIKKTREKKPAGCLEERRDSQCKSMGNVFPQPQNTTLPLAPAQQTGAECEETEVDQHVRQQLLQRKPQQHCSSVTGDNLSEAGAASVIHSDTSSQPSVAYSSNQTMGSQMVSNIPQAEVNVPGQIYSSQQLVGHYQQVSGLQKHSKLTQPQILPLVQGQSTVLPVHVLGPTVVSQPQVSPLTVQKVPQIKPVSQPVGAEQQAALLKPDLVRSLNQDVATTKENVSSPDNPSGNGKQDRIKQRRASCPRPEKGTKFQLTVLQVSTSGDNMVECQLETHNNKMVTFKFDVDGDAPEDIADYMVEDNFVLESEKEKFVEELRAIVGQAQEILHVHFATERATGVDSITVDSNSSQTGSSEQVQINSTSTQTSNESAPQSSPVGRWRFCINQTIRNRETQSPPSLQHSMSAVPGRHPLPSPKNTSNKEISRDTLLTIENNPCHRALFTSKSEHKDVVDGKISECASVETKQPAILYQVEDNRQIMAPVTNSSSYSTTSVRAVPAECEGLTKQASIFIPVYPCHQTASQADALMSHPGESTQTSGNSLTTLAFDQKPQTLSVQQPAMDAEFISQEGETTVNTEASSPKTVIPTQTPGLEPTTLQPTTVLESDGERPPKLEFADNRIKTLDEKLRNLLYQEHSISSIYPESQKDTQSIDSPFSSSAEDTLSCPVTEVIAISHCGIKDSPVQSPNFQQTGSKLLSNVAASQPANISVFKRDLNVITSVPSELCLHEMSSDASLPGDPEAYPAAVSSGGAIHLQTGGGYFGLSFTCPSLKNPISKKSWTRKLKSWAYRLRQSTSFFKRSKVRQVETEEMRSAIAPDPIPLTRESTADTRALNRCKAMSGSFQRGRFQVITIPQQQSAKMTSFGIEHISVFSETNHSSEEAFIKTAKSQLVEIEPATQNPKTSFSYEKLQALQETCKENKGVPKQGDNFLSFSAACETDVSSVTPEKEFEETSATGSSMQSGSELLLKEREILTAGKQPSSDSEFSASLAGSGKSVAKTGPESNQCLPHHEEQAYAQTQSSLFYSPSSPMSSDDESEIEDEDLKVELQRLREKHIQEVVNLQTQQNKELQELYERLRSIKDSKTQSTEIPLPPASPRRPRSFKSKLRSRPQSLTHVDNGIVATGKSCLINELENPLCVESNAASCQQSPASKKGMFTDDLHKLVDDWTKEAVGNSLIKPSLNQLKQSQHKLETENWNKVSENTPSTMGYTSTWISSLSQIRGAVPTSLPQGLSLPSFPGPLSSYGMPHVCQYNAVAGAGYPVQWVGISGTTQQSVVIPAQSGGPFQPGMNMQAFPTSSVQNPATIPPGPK

[24] = target: Tyrosine-protein kinase Yes (Homo sapiens) (UniProt P07947); test: Activity of human Yes kinase at 1 uM; how it was run: as §2
Tyrosine-protein kinase Yes (Homo sapiens), sequence (P07947 2-543 limits assumed): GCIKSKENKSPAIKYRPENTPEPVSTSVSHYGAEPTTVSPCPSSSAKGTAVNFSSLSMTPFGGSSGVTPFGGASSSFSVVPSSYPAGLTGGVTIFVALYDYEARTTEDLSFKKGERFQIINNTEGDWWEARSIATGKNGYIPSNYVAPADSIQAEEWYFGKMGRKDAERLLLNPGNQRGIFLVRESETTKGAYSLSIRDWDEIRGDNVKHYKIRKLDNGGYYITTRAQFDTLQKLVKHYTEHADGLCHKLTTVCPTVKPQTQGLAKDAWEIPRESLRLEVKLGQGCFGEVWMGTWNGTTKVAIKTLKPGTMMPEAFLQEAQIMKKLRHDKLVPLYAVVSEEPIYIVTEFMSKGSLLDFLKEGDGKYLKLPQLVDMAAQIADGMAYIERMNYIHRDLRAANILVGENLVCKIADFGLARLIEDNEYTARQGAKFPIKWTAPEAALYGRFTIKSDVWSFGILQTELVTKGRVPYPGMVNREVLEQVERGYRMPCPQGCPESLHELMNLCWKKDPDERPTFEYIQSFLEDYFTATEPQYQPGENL

[25] = target: Serine/threonine-protein kinase Sgk1 (Homo sapiens) (UniProt O00141); test: Activity of human SGK kinase at 1 uM; how it was run: as §3
[26] = target: Interleukin-1 receptor-associated kinase 4 (Homo sapiens) (UniProt Q9NWZ3); test: Activity of human IRAK4 kinase at 1 uM
[27] = target: Tyrosine-protein kinase SYK (Homo sapiens) (UniProt P43405); test: Activity of human Syk kinase at 1 uM; how it was run: as §3
[28] = species: Homo sapiens; test: Activity of human CK2 kinase at 1 uM
[29] = Plasma concentration in human HCT116 cells xenografted in mouse at 30 mg/kg, po after 8 hrs; assay type: ADME, organism-based, HCT-116; set-up: dose 30 mg/kg, route oral
[30] = target: Mitogen-activated protein kinase kinase kinase 5 (Homo sapiens) (UniProt Q99683); test: Activity of human ASK1 kinase at 1 uM
Mitogen-activated protein kinase kinase kinase 5 (Homo sapiens), sequence (Q99683 whole entry): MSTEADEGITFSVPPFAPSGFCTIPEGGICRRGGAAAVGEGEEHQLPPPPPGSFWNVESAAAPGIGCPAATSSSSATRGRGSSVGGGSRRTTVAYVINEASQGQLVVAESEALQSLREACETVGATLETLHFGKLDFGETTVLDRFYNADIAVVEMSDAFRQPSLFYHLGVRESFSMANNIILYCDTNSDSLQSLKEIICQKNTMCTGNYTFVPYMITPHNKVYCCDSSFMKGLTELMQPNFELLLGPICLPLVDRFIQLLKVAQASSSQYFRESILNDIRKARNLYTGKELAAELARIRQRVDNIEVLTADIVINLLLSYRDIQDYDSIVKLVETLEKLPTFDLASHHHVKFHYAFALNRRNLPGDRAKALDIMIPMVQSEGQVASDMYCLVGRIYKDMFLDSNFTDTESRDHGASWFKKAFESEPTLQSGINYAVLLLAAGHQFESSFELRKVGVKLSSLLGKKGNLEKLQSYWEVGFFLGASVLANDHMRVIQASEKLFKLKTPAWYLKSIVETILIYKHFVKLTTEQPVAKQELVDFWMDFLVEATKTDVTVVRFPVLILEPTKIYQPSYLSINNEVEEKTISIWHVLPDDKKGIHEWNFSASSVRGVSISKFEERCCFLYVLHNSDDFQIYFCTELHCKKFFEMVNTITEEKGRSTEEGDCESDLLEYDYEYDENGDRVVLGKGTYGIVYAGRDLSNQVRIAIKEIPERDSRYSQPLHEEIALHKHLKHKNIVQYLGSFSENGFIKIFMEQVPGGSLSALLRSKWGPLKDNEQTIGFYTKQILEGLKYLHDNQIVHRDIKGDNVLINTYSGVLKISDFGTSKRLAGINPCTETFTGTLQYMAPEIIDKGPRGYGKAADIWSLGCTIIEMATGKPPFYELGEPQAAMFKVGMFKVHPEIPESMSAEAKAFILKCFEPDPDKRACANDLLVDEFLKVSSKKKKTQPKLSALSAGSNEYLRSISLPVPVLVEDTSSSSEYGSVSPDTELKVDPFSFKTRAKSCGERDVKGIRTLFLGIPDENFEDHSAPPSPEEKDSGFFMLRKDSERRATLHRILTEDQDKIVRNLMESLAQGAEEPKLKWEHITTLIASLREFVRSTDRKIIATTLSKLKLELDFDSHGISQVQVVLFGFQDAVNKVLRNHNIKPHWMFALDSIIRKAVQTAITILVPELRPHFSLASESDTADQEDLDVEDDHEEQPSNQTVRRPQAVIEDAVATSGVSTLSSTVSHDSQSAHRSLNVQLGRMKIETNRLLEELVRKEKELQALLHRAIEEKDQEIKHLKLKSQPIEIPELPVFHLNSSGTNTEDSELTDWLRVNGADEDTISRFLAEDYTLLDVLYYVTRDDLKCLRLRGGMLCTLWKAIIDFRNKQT

[31] = target: Serine/threonine-protein kinase N2 (Homo sapiens) (UniProt Q16513); test: Activity of human PRK2 kinase at 1 uM; how it was run: as §3
[32] = tested on: PC-3; test: Cell cycle arrest in human PC3 cells by accumulation at S phase at 4 uM after 48 hrs by flow cytometry relative to control; assay type: functional; how it was run: as §4
[33] = target: Macrophage-stimulating protein receptor (Homo sapiens) (UniProt Q04912); test: Activity of human Ron kinase at 1 uM; how it was run: as §3
[34] = target: Protein kinase C theta type (Homo sapiens) (UniProt Q04759); test: Activity of human PKCtheta kinase at 1 uM; how it was run: as §1
[35] = target: Casein kinase I isoform gamma-3 (Homo sapiens) (UniProt Q9Y6M4); test: Activity of human CK1gamma3 kinase at 1 uM; how it was run: as §1
[36] = tested on: Mus musculus; test: Toxicity in human HCT116 cells xenografted into athymic nude NCR nu/nu mouse assessed as decrease in neutrophil count at 30 mg/kg, BID after 21 days; assay type: organism-based, HCT-116; set-up: dose 30 mg/kg; scale not given: the % may be the effect or the level left; conditions: in vivo, 504 h
How it was run: (§5)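 Female athymic nude NCR nu/nu mice were given HCT-116 cells (1 × 10^6) s.c. in the right flank. Drug in 10% hydroxypropyl-β-cyclodextrin/5% sodium bicarbonate was given orally (QD or BID) for 21 days. Body weight loss was recorded at the end of treatment, and neutrophil counts were also followed for the BID regimen.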

[37] = species: Homo sapiens; test: Activity of human CDK5/p25 kinase at 1 uM
[38] = target: Cyclin-dependent kinase 2/cyclin E1 (Homo sapiens) (UniProt P24864+P24941); test: Activity of human CDK2/cyclin E kinase at 1 uM; assay type: protein-complex assay
[39] = tested on: Mus musculus; test: Toxicity in human HCT116 cells xenografted into athymic nude NCR nu/nu mouse assessed as decrease in body weight at 30 mg/kg, QD after 21 days; assay type: organism-based, HCT-116; set-up: dose 30 mg/kg; scale not given: the % may be the effect or the level left; conditions: in vivo, 504 h; how it was run: as §5
[40] = target: Interleukin-1 receptor-associated kinase 1 (Homo sapiens) (UniProt P51617); test: Activity of human IRAK1 kinase at 1 uM

Question: What does the source list for O=C(O)c1ccc(Nc2ncc3c(n2)-c2ccc(Cl)cc2C(c2c(F)cccc2F)=NC3)cc1 [MLN-8054]?
Answer: Activity [1]: 80%; Activity [2]: 57%; Activity [3]: 81%; Activity [4]: 105%; Activity [5]: 103%; Activity [6]: 103%; Activity [7]: 100%; Activity [8]: Active; Activity [9]: 100%; Activity [10]: 41%; Activity [11]: 23%; Activity [12]: 104%; Activity [13]: 109%; Activity [14]: 115%; Activity [15]: 90%; Activity [16]: 104%; Activity [17]: 23%; Activity [18]: 100%; IC50 [19]: 220 nM; Activity [20]: 109%; Activity [21]: 88%; Activity [22]: 65%; Activity [23]: 88%; Activity [24]: 20%; Activity [25]: 99%; Activity [26]: 97%; Activity [27]: 99%; Activity [28]: 108%; concentration at 8 h [29]: 7.4 µM; Activity [30]: 120%; Activity [31]: 90%; Activity [32]: 4.9%; Activity [33]: 94%; Activity [34]: 112%; Activity [35]: 113%; Activity [36]: 73%; Activity [37]: 94%; Activity [38]: 97%; Activity [39]: < 2%; Activity [40]: 110%
